In assay [1] the target is Tubulin. Description: Inhibition of tubulin polymerization. The assay is classed as protein-complex assay, Homo sapiens. A digest of the protocol:
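Tubulin at 10 µM in 0.8 M monosodium glutamate pH 6.6 with varying drug, preincubated 15 min at 30 °C, then chilled on ice. Assembly started with 0.4 mM GTP and followed as turbidity at 350 nm for 20 min at 30 °C. IC50 taken from the extent of assembly.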

Assay [2] deals with MCF7. Description: Growth inhibition of human MCF7 cells after 48 hrs. The settings on record: MCF7, 48 h. The assay is classed as functional, cell-based.
Assay [3] concerns the target Tubulin. Description: Displacement of MTC from tubulin. Format: protein-complex assay, Homo sapiens.
In assay [4] the target is Tubulin (Homo sapiens) (UniProt P68371+Q9H4B7+P0DPH7+P68366+Q13509+Q71U36+P04350+Q3ZCM7+P07437+P68363+Q9BQE3+Q6PEY2+Q13885+Q9BVA1+Q9BUF5). Description: Inhibition of [3H]colchicine binding to tubulin at 5 uM. The assay is classed as protein-complex assay.
For assay [5], the system named is HeLa. Description: Cell cycle arrest in HeLa cells assessed as accumulation of A0 sub-G1 DNA content at 10 uM after 24 hrs with further incubation in drug free medium for 24 hrs. The assay is classed as functional, Homo sapiens. In outline: (§1)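 HeLa cells in DMEM with 10% FCS, 37 °C, 5% CO2. Subconfluent cells trypsinized, seeded at 2.5 × 10⁵ cells/mL and exposed to 10 µM for 24 h (0.1% DMSO in parallel samples). Harvested either at once or after another 24 h in drug-free medium. Ethanol-fixed, stained with propidium iodide plus RNase A, ≥10 000 cells flow-analysed. Values are % of cells per phase; one typical experiment.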

The subject of assay [6] is HeLa. Description: Induction of apoptosis in HeLa cells assessed as PARP1 ceavage at 10 uM. Format: functional, cell-based. The following applies: Homo sapiens. In outline:
(§2)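 HeLa cells given 10 µM for 24 h, or 100 µM for 3 h followed by 24 h recovery. Total extracts from 2.5 × 10⁶ cells analysed by western blot with anti-PARP-1 mAb C-2-10 and an HRP anti-mouse secondary, ECL detection. PARP-1 proteolysis taken as the marker of caspase activation.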

Assay [7] has as its system HeLa. Description: Cell cycle arrest in HeLa cells assessed as accumulation of A0 sub-G1 DNA content at 10 uM after 24 hrs. Format: functional, Homo sapiens. A digest of the protocol: as §1
Assay [8] deals with HeLa. Description: Cell cycle arrest in HeLa cells assessed as accumulation at G2/M phase at 10 uM after 24 hrs. The assay is classed as functional, Homo sapiens. In outline: as §1
Assay [9] relates to HeLa. Description: Cell cycle arrest in HeLa cells assessed as accumulation at S phase at 10 uM after 24 hrs with further incubation in drug free medium for 24 hrs. Format: functional, Homo sapiens. A digest of the protocol: as §1
The subject of assay [10] is HeLa. Description: Cell cycle arrets in HeLa cells assessed as accumulation at G1 phase at 10 uM after 24 hrs. The assay is classed as functional, Homo sapiens. In outline:
as §1

Assay [11] relates to HeLa. Description: Cell cycle arrest in HeLa cells assessed as accumulation at G2/M phase at 10 uM after 24 hrs with furthur incubation in drug free medium for 24 hrs. The assay is classed as functional, Homo sapiens. In outline: as §1
Assay [12] relates to HeLa. Description: Cell cycle arrest in HeLa cells assessed as accumulation at >4C phase at 10 uM after 24 hrs with furthur incubation in drug free medium for 24 hrs. Format: functional, Homo sapiens. In outline: as §1
Assay [13] deals with HeLa. Description: Cell cycle arrest in HeLa cells assessed as accumulation at >4C phase at 10 uM after 24 hrs. The assay is classed as functional, Homo sapiens. A digest of the protocol: as §1
Assay [14] relates to HeLa. Description: Cell cycle arrest in HeLa cells assessed as accumulation at S phase at 10 uM after 24 hrs. Format: functional, Homo sapiens. In outline: as §1
Assay [15] has as its system HeLa. Description: Cell cycle arrets in HeLa cells assessed as accumulation at G1 phase at 10 uM for 24 hrs with further incubation in drug free medium for 24 hrs. Format: functional, Homo sapiens. In outline:
as §1

Assay [16] deals with HeLa. Description: Induction of apoptosis in HeLa cells assessed as PARP1 ceavage at 100 uM. Format: functional, cell-based. The settings on record: Homo sapiens. In outline: as §2

Each structure is given as a SMILES string. Active and inactive are the calls of the source. The rule behind the calls is not given here.

With `COc1cc(Sc2c[nH]c3ccc(N)cc23)cc(OC)c1OC`, the figures for the IC50 in [1] and in assay [2] were 13000 nM and 260 nM, respectively.

The compound `COc1cc(Sc2c[nH]c3ccc(I)cc23)cc(OC)c1OC` gave a Ka in [3] of 2.31e+06 M⁻¹. Besides, the IC50 in assay [1] was 2700 nM; in [2], 68 nM. In [4], this compound yielded an inhibition of 61%.

`Cc1cc(C)cc(Sc2c[nH]c3ccc(Cl)cc23)c1`: the figures for the IC50 in assay [1] and in [2] were 9400 nM and 1200 nM, respectively. The inhibition in assay [4] stood at 33%.

Regarding `COC(=O)c1[nH]c2ccccc2c1Sc1cc(OC)c(OC)c(OC)c1`, in assay [3], the Ka came out at 570000 M⁻¹.

In turn, `COc1ccc(/C=C\c2cc(OC)c(OC)c(OC)c2)cc1O` [COMBRETASTATIN A4] displayed an IC50 in assay [2] of 17 nM.

Take `COc1cc(Sc2c[nH]c3ccc(OC(C)C)cc23)cc(OC)c1OC`: the IC50 is 19000 nM in [1] and 1500 nM in assay [2].

Take `COc1cc(Sc2c[nH]c3ccccc23)cc(OC)c1OC`: in [3], the Ka turned out to be 5.21e+06 M⁻¹. The values for the IC50 in [1] and in assay [2] were 2600 nM and 34 nM, respectively. This compound yielded an inhibition in assay [4] of 68%.

Compound `COc1ccc(-c2ccc(OC)c(=O)cc2)c(OC)c1OC` registered a Ka in assay [3] of 470000 M⁻¹.

For the compound `COc1cc(Sc2c[nH]c3ccc(OCCOCc4ccccc4)cc23)cc(OC)c1OC`, the IC50 in assay [1] is more than 40000 nM; in [2], 260 nM.

`COc1cc(Sc2c[nH]c3ccc([N+](=O)[O-])cc23)cc(OC)c1OC`: the IC50 in assay [1] turned out to be 16000 nM; in [2] it was 560 nM.

The compound `COc1cc(Sc2c[nH]c3ccc(C)cc23)cc(OC)c1OC` came in with a Ka in assay [3] of 1.96e+06 M⁻¹. Besides, the half-inhibitory concentration (IC50) in [1] is 2700 nM; in [2], 16 nM. In addition, the inhibition in assay [4] is 56%.

As to `COc1cc(Sc2c[nH]c3ccc(Cl)cc23)cc(OC)c1OC`, the Ka in assay [3] stood at 810000 M⁻¹. Besides, the IC50 in assay [1] came to 2600 nM; in [2], 77 nM. For the same compound, the inhibition in assay [4] was 51%.

Regarding `COc1cc(Sc2c[nH]c3ccc(O)cc23)cc(OC)c1OC`, the IC50 was determined as 6300 nM in assay [1] and 190 nM in assay [2]. The compound also came in with an inhibition in [4] of 26%.

In the case of `CCOc1ccc2[nH]cc(Sc3cc(OC)c(OC)c(OC)c3)c2c1`, the figures for the IC50 in assay [1] and in assay [2] were 2100 nM and 16 nM, respectively. This compound had an inhibition in [4] of 76%.

In the case of `COc1cc(Sc2c(C)[nH]c3ccc(Cl)cc23)cc(OC)c1OC`, the Ka in assay [3] is 2.07e+06 M⁻¹. Also, the IC50 in [1] is 2700 nM; in assay [2], 82 nM. The inhibition in [4] came to 59%.

As to `COc1cc(Sc2c[nH]c3ccc(F)cc23)cc(OC)c1OC`, the IC50 came out at 3300 nM in assay [1] and 160 nM in assay [2]. The inhibition in assay [4] was 39%.

In assay [3], `COc1ccc2[nH]cc(Sc3cc(OC)c(OC)c(OC)c3)c2c1` returned a Ka of 3.05e+06 M⁻¹. Moreover, the IC50 stood at 4100 nM in assay [1] and 22 nM in assay [2]. Also, the inhibition in [4] turned out to be 61%.

Consider `COc1cc(Sc2c[nH]c3ccc(Br)cc23)cc(OC)c1OC`, for which the Activity was determined as 4.5% in assay [5]; 6.5% in assay [7]; 56.1% in [8]; 10.5% in assay [9]; 1.8% in [10]; 53.1% in [11]. Moreover, the Activity in assay [12] stood at 26%; in assay [13], 4.2%; in [14] it was 8.9%; in assay [15], 3.5%. Further, in assay [6], the outcome was inactive. For the same compound, the Ka in assay [3] was 2.76e+06 M⁻¹. Also, the IC50 stood at 1600 nM in [1] and 43 nM in [2]. In [4], this compound came in with an inhibition of 65%.

The compound `COc1ccc2[nH]c(C)c(Sc3cc(OC)c(OC)c(OC)c3)c2c1` came in with a Ka in [3] of 6.38e+06 M⁻¹. The IC50 in assay [1] is 3300 nM; in [2], 18 nM. In assay [4], this compound registered an inhibition of 69%.

For the compound `COc1cc([C@@H]2c3cc4c(cc3[C@@H](O[C@@H]3O[C@@H]5CO[C@@H](C)O[C@H]5[C@H](O)[C@H]3O)[C@H]3COC(=O)[C@H]23)OCO4)cc(OC)c1O`, in [16], the outcome was Active.

In turn, `COc1cc(Sc2c(C)[nH]c3ccccc23)cc(OC)c1OC` showed a Ka in assay [3] of 5.5e+06 M⁻¹. For the same compound, the IC50 in assay [1] was found to be 6800 nM; in assay [2], 46 nM. In [4], this compound had an inhibition of 61%.

On to `COC(=O)c1[nH]c2ccc(Cl)cc2c1Sc1cc(OC)c(OC)c(OC)c1`, for which, in assay [3], the Ka came out at 1.3e+06 M⁻¹.

As for `COc1cc(Sc2c[nH]c3ccc(OCCO)cc23)cc(OC)c1OC`, the IC50 came to 6800 nM in assay [1] and 95 nM in assay [2]. For the same compound, the inhibition in assay [4] was 31%.

As to `COc1ccccc1Sc1c[nH]c2ccc(Cl)cc12`, the IC50 in assay [1] was 11000 nM; in assay [2], more than 2500 nM.

The record behind these values is ChEMBL document CHEMBL1143683, “Arylthioindole inhibitors of tubulin polymerization. 3. Biological evaluation, structure-activity relationships and molecular modeling studies” (J Med Chem, 2007).
